# In paper PMC7873610 (European Journal of Medicinal Chemistry, 2021):
# Where two headings read alike, the source gives them in different places.
# Columns and labels:
# [1] = target: β5 catalytic subunit (chymotrypsin-like activity) (Homo sapiens, UniProt P20618+P28074); assay: Proteasome-Glo cell-based chymotrypsin-like; settings: CT-L; for fold increase in inhibitory activity than compounds with unsubstituted phenyl: vs 30, 29 and BSc2189
# SW480 = assay: MTS cytotoxicity assay, SW480; type: cell-based; settings: Homo sapiens, SW480, 72 h, read-out: Cytotoxicity IC50 ± SEM, SW480
# Summary of the method: (§1)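 HeLa, MGC-803 and SW480 cells were maintained in DMEM with 10% FBS at 37 °C and 5% CO2. Each line was plated at 5∗10^3 cells/well in 100 μL and treated with test compound for 72 h. MTS solution was added and incubated 3 more h at 37 °C, then absorbance was measured at 490 nm. Assays were run in triplicate with triplicate wells; IC50 was obtained by curve fitting.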
# MGC-803 = assay: MTS cytotoxicity assay, MGC-803; type: cell-based; settings: Homo sapiens, MGC-803, 72 h, read-out: Cytotoxicity IC50 ± SEM, MGC-803
# Summary of the method: as §1
# Ramos (RA 1) = assay: MTS cytotoxicity assay, Ramos; type: cell-based; settings: Homo sapiens, 72 h, read-out: Cytotoxicity IC50 ± SEM, Ramos (RA 1)
# Summary of the method: (§2)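 RPMI8226, THP-1 and Ramos cells were grown in RPMI 1640 with 10% FBS at 37 °C and 5% CO2. Cells were seeded in 100 μL at 1∗104/well (RPMI8226) or 5∗104/well (THP-1, Ramos) and exposed to test compound for 72 h. MTS was then added for 3 h at 37 °C, and OD was read at 490 nm. Triplicate experiments, triplicate wells each; IC50 from curve fitting.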
# HeLa [2] = assay: MTS cytotoxicity assay, HeLa; type: cell-based; settings: Homo sapiens, 72 h, read-out: Cytotoxicity IC50 ± SEM, Hela, MTS, 72 h
# Summary of the method: as §1
# RPMI8226 = assay: MTS cytotoxicity assay, RPMI8226; type: cell-based; settings: Homo sapiens, RPMI-8226, 72 h, read-out: Cytotoxicity IC50 ± SEM, RPMI8226
# Summary of the method: as §2
# THP-1 = assay: MTS cytotoxicity assay, THP-1; type: cell-based; settings: Homo sapiens, THP-1, 72 h, read-out: Cytotoxicity IC50 ± SEM, THP-1
# Summary of the method: as §2
# [3] = tested on: chymotrypsin-like subunit; settings: cited from earlier work
# HeLa [4] = settings: read-out: IC50 in HeLa cells, previously published value; cited from earlier work
compound,measurement,setting,value
"CC(C)C[C@H](NC(=O)OCc1ccccc1)C(=O)N[C@@H](Cc1c[nH]c2ccccc12)C(=O)N[C@@H](CC(C)C)C(=O)C(=O)Nc1cccc2ccccc12 [Compound 37, ((S)-1-(((S)-3-(1H-indol-3-yl)-1-(((S)-5-methyl-1-(naphthalen-1-ylamino)-1,2-dioxohexan-3-yl)amino)-1-oxopropan-2-yl)amino)-4-methyl-1-oxopentan-2-yl) carbamic acid benzyl ester]",fold decrease in inhibitory potency over 29,[1]; 1-naphthyl vs unsubstituted phenyl head group,2 fold
"COc1cccc(NC(=O)C(=O)[C@H](CC(C)C)NC(=O)[C@H](CC(C)C)NC(=O)[C@H](CC(C)C)NC(=O)c2ccc(-c3ccc(C(C)=O)cc3)o2)c1 [Compound 47, N-((S)-1-(((S)-1-(((S)-1-((3-methoxyphenyl)amino)-5-methyl-1,2-dioxohexan-3-yl)amino)-4-methyl-1-oxopentan-2-yl)amino)-4-methyl-1-oxopentan-2-yl)5-(4-acetylphenyl)-furan-2-carboxamide]",IC50,SW480,74.5 ± 3.13 nM
same,IC50,MGC-803,85.4 ± 6.73 nM
same,IC50,Ramos (RA 1),38.3 ± 3.04 nM
same,IC50,HeLa [2],239 ± 3.28 nM
same,IC50,RPMI8226,43.4 ± 1.04 nM
same,IC50,THP-1,97.9 ± 2.79 nM
"COc1ccc(C[C@H](NC(=O)[C@H](C)NC(=O)CN2CCOCC2)C(=O)N[C@@H](Cc2ccccc2)C(=O)[C@@]2(C)CO2)cc1 [ONX-0914, reference compound]",IC50,HeLa [2],590 nM
same,IC50,THP-1,202 nM
"CC(=O)c1cccc(NC(=O)C(=O)[C@H](CC(C)C)NC(=O)[C@H](Cc2c[nH]c3ccccc23)NC(=O)[C@H](CC(C)C)NC(=O)OCc2ccccc2)c1 [Compound 35, ((S)-1-(((S)-1-(((S)-1-((3-acetylphenyl)amino)-5-methyl-1,2-dioxohexan-3-yl)amino)-3-(1H-indol-3-yl)-1-oxopropan-2-yl)amino)-4-methyl-1-oxopentan-2-yl)carbamic acid benzyl ester]",fold increase in inhibitory activity than compounds with unsubstituted phenyl,[1],1.5–4 fold
"CC(C)C[C@H](NC(=O)OCc1ccccc1)C(=O)N[C@@H](CC(C)C)C(=O)N[C@@H](CC(C)C)C(=O)C(=O)Nc1ccccc1-c1ccccc1 [Compound 41, ((S)-1-(((S)-1-(((S)-1-([1,1′-biphenyl]-2-ylamino)-5-methyl-1,2-dioxohexan-3-yl)amino)-4-methyl-1-oxopentan-2-yl)amino)-4-methyl-1-oxopentan-2-yl)carbamic acid benzyl ester]",fold reduced inhibitory activity,[1]; phenyl in ortho position of head group phenyl,up to 150 fold
Cc1ccc(NC(=O)C(=O)C(CC(C)C)NC(=O)C(CC(C)C)NC(=O)C(CC(C)C)NC(=O)OCc2ccccc2)c(C)c1 (stereo not drawn) [BSc4999],fold more potent than BSc2189,[3],about 2 fold
"CC(C)C[C@H](NC(=O)[C@H](Cc1ccccc1)NC(=O)[C@H](CC1CCCCC1)NC(=O)OCc1ccccc1)C(=O)C(=O)Nc1ccccc1 [Compound 31, ((2S)-3-cyclohexyl-1-(((2S)-1-((5-methyl-1,2-dioxo-1-(phenylamino)hexan-3-yl)amino)-1-oxo-3-phenylpropan-2-yl)amino)-1-oxopropan-2-yl)carbamic acid benzyl ester]",fold increase in potency relative to analog 28,[1]; vs 28 with Ala at P3,3 fold
same,fold reduced activity compared with 30,[1]; vs 30 with Leu at P3,~3 fold
CC(C)C[C@H](NC(=O)OCc1ccccc1)C(=O)N[C@@H](CC(C)C)C(=O)N[C@@H](CC(C)C)C(=O)C(=O)Nc1ccccc1 [BSc2189],IC50,HeLa [4],254 nM
"CC(=O)c1ccc(-c2ccc(C(=O)N[C@@H](CC(C)C)C(=O)N[C@@H](CC(C)C)C(=O)N[C@@H](CC(C)C)C(=O)C(=O)Nc3cccc(C(C)=O)c3)o2)cc1 [Compound 46, 5-(4-acetylphenyl)-N-((S)-1-(((S)-1-(((S)-1-((3-acetylphenyl)amino)-5-methyl-1,2-dioxohexan-3-yl)amino)-4-methyl-1-oxopentan-2-yl)amino)-4-methyl-1-oxopentan-2-yl)furan-2-carboxamide]",IC50,SW480,79.3 ± 1.87 nM
same,IC50,MGC-803,79 ± 12.6 nM
same,IC50,Ramos (RA 1),26.13 ± 0.18 nM
same,IC50,HeLa [2],260 ± 4.34 nM
same,IC50,RPMI8226,38.1 ± 1.19 nM
same,IC50,THP-1,94.4 ± 1.45 nM
"CC(C)C[C@H](NC(=O)OCc1ccccc1)C(=O)N[C@@H](Cc1c[nH]c2ccccc12)C(=O)N[C@@H](CC(C)C)C(=O)C(=O)Nc1cccc(S(C)(=O)=O)c1 [Compound 36, ((S)-1-(((S)-3-(1H-indol-3-yl)-1-(((S)-5-methyl-1-((3-(methylsulfonyl)phenyl)amino)-1,2-dioxohexan-3-yl)amino)-1-oxopropan-2-yl)amino)-4-methyl-1-oxopentan-2-yl)carbamic acid benzyl ester]",fold increase in inhibitory activity than compounds with unsubstituted phenyl,[1],1.5–4 fold
"CC(=O)c1cccc(NC(=O)C(=O)[C@H](CC(C)C)NC(=O)[C@H](Cc2ccccc2)NC(=O)[C@H](CC(C)C)NC(=O)OCc2ccccc2)c1 [Compound 34, ((S)-1-(((S)-1-(((S)-1-((3-acetylphenyl)amino)-5-methyl-1,2-dioxohexan-3-yl)amino)-1-oxo-3-phenylpropan-2-yl)amino)-4-methyl-1-oxopentan-2-yl)carbamic acid benzyl ester]",fold increase in inhibitory activity than compounds with unsubstituted phenyl,[1],1.5–4 fold
"CC(=O)c1cccc(NC(=O)C(=O)[C@H](CC(C)C)NC(=O)[C@H](CC(C)C)NC(=O)[C@H](CC(C)C)NC(=O)OCc2ccccc2)c1 [Compound 38, ((S)-1-(((S)-1-(((S)-1-((3-acetylphenyl)amino)-5-methyl-1,2-dioxohexan-3-yl)amino)-4-methyl-1-oxopentan-2-yl)amino)-4-methyl-1-oxopentan-2-yl) carbamic acid benzyl ester]",fold increase in inhibitory activity than compounds with unsubstituted phenyl,[1],1.5–4 fold
